Test results: ChEMBL document CHEMBL1129729, “Orally active fibrinogen receptor antagonists. 2. Amidoximes as prodrugs of amidines” (J Med Chem, 1996)

What was measured:
[1] = molecular target: Integrin alpha-IIb/beta-3 (Homo sapiens, UniProt P05106+P08514); test: Inhibition of FG binding to alpha IIb beta-3 integrin; assay type: protein-complex assay
Procedure, shortened: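 Binding of fibrinogen to immobilized purified GP IIb-IIIa (αIIbβ3). IC50 was calculated by log-linear regression and is the mean of at least two independent experiments.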

Homo sapiens [2] = species on record: Homo sapiens; test: Inhibition of platelet aggregation of human platelet rich plasma(h-PRP) induced by adenosine 5-diphosphate (ADP).(oral activity in mice); assay type: functional; details: read-out: ID50 (the source's name)
Procedure, shortened: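 Mice got about 100 mg/kg orally, suspended in 10% gelatin (particle <1 µm); one mouse was killed at 1 h and one at 3 h for plasma. Serial dilutions of plasma (100 µL) were mixed with 300 µL human PRP and aggregated with 10 µM ADP (final). Dose divided by the IC50 dilution factor gave ID50; 1 h and 3 h values pooled, mean ± SEM.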

Homo sapiens [3] = species on record: Homo sapiens; test: Inhibition of platelet aggregation in human platelet rich plasma(h-PRP) induced by adenosine 5-diphosphate (ADP); assay type: functional
Procedure, shortened: (§1)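 ADP-induced aggregation of human platelet-rich plasma, measured in vitro. Plasma came from at least two donors. IC50 was read from the inhibition of aggregation.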

Homo sapiens [4] = species on record: Homo sapiens; test: Compound was tested for inhibition of platelet aggregation of human platelet rich plasma(h-PRP) induced by adenosine 5-diphosphate (ADP); assay type: functional; procedure, shortened: as §1

Chain of Integrin alpha-IIb/beta-3 (P05106 27-788 limits assumed): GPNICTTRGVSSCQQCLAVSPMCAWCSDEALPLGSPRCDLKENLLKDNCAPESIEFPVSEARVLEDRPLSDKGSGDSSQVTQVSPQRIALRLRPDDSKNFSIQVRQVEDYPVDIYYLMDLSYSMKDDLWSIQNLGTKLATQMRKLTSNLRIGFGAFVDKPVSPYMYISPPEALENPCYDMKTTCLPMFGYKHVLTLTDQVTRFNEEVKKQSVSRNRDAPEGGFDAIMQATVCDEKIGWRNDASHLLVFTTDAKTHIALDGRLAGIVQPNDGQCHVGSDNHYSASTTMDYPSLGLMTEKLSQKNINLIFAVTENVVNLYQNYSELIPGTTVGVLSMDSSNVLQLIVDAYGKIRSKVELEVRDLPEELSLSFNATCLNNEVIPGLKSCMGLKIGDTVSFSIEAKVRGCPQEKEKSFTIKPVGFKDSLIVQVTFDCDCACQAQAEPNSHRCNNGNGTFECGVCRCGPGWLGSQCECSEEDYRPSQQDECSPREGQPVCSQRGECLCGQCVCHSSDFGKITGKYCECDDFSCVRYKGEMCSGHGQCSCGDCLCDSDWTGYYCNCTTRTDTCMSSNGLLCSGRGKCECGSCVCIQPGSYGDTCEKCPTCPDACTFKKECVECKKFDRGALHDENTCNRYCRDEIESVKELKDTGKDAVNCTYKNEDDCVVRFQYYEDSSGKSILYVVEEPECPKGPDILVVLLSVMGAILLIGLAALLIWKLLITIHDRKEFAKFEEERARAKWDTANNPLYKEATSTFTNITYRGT
Chain of Integrin alpha-IIb/beta-3 (P08514 32-887 limits assumed): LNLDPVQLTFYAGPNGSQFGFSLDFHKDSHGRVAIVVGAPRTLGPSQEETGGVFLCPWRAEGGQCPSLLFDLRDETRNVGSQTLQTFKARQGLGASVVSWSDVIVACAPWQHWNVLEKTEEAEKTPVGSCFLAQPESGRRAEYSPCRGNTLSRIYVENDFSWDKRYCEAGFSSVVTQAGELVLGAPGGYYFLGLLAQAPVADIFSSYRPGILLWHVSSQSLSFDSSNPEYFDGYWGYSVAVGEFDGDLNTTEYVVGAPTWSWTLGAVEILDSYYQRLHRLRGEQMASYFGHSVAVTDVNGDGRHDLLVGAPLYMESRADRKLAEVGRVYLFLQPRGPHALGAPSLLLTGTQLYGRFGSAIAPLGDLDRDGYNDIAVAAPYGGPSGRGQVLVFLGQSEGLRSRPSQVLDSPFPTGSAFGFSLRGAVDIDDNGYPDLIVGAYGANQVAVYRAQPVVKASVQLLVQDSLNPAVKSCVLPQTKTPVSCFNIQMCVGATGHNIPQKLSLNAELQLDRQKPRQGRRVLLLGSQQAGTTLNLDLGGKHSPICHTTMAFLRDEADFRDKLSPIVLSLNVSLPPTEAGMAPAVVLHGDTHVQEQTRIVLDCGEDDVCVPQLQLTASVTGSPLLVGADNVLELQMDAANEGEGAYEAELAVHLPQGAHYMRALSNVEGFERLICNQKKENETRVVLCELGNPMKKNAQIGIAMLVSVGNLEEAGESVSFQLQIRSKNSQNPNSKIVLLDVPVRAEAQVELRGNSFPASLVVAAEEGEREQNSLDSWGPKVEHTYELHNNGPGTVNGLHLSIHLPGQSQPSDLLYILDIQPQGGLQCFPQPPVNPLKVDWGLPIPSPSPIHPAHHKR
Chain of Integrin alpha-IIb/beta-3 (P08514 891-1039 limits assumed): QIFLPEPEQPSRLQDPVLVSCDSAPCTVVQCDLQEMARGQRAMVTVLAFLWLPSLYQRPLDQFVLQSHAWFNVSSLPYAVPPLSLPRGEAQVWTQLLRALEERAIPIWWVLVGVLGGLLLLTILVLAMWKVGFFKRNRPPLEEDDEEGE

Row | Compound | IC50 [1] [nM] | IC50 (Homo sapiens [3]) [nM] | IC50 (Homo sapiens [4]) [nM] | ED50 (Homo sapiens [2]) [mg/kg]
1 | CC(C)OC(=O)COc1ccc(C(=O)CN(C)C(=O)c2ccc(C(=N)N)cc2)cc1OCC(=O)OC(C)C | 900 | 345 | – | 11
2 | CCOC(=O)COC1CCN(C(=O)[C@H](Cc2ccc(O)cc2)NC(=O)c2ccc(C(N)=NC(=O)OCC)cc2)CC1 | > 8000 | 39800 | – | 1.4
3 | CCOC(=O)NC(=N)c1ccc(C(=O)N(C)CC(=O)c2ccc(OCC(=O)OC(C)C)c(OCC(=O)OC(C)C)c2)cc1 | > 10000 | > 100000 | – | 1.4
4 | CCOC(=O)COC1CCN(C(=O)[C@H](Cc2ccc(O)cc2)NC(=O)c2ccc(C(=N)N)cc2)CC1 | 51 | 63 | – | 6.9
5 | COC(=O)COc1ccc(C(=O)CN(C)C(=O)c2ccc(C(=N)NO)cc2)cc1OCC(=O)OC | > 10000 | > 100000 | – | 0.7
6 | CN(CC(=O)c1ccc(OCC(=O)O)c(OCC(=O)O)c1)C(=O)c1ccc(C(=N)N)cc1 | 0.4 | 51 | – | 11.2
7 | CCOC(=O)COC1CCN(C(=O)[C@H](Cc2ccc(O)cc2)NC(=O)c2ccc(C(=N)NO)cc2)CC1 | > 10000 | > 100000 | – | 2.6
8 | N=C(N)c1ccc(C(=O)N[C@@H](Cc2ccc(O)cc2)C(=O)N2CCC(OCC(=O)O)CC2)cc1 [LAMIFIBAN] | 1.4 | – | 33 | 8.5

Further lines, with some results ahead:

Row | IC50 [1] [nM] | IC50 (Homo sapiens [3]) [nM] | IC50 (Homo sapiens [4]) [nM] | Compound | ED50 (Homo sapiens [2]) [mg/kg]
9 | > 10000 | > 100000 | – | CCOC(=O)NC(=N)c1ccc(C(=O)N[C@@H](Cc2ccc(OC(C)=O)cc2)C(=O)N2CCC(OCC(=O)OC(C)C)CC2)cc1 | 0.9
10 | 90 | 1950 | – | CCOC(=O)NC(=N)c1ccc(C(=O)N[C@@H](Cc2ccc(O)cc2)C(=O)N2CCC(OCC(=O)O)CC2)cc1 | 10.7
11 | > 10000 | > 60000 | – | CC(C)OC(=O)OC(C)OC(=O)COC1CCN(C(=O)[C@H](C)NC(=O)c2ccc(C(=N)NO)cc2)CC1 (stereo not given in full) | 0.34
12 | > 10000 | > 100000 | – | CCCCOC(=O)NC(=N)c1ccc(C(=O)N[C@@H](C)C(=O)N2CCC(OCC(=O)OCC)CC2)cc1 | 0.3
13 | 594 | 13800 | – | C[C@H](NC(=O)c1ccc(C(=N)NO)cc1)C(=O)N1CCC(OCC(=O)O)CC1 | 5.1
14 | 163 | 500 | – | CCOC(=O)COC1CCN(C(=O)[C@H](C)NC(=O)c2ccc(C(=N)N)cc2)CC1 | 1.8
15 | 1.9 | 38 | – | C[C@H](NC(=O)c1ccc(C(=N)N)cc1)C(=O)N1CCC(OCC(=O)O)CC1 [RO-44-3888] | 5.2
